Compounds with a hit are over-represented: about 4.2% of the library has one in this group of screens.
AI-2 QS mod: modulators of Vibrio harveyi AI-2 quorum sensing system; hit rate 0.4% among 300,000; activity change, % at 7.5 µM; Vibrio harveyi JMH597 AI-2 luminescence/OD600 ratio, 9 h; active compounds read low; strain lacks LuxN and CqsS sensors; 0 = neutral-control median; in the data active = activity change below about -75%, passing the limit was not always enough;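 note: luminescence divided by OD600 gain over 9 h not by final OD600 alone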
SUMO Mot1 rescue: inhibitors of SUMOylation pathway: yeast Mot1-301 growth rescue; S. cerevisiae Mot1-301 growth rescue, ATP luminescence, 38.5C; percent above DMSO median, 100 means doubled; growth rescue, % at 18.8 µM; hit rate 1% among 320,000; AID 2716;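 active = every valid replicate shows activation above 250% relative to neutral control wells; inactive = the rest, any valid replicate at or below 250%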;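 note: OY570 slx delta 5 strain wells were the positive control but not used for scaling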
KCC2 mod: modulators of human KCC2 chloride dependent transport; B-score of Tl+ flux slope (higher = more flux/activation; lower = inhibition) at 10 µM; KCC2 cells, thallium flux FluoZin-2 fluorescence; hit rate 2.2% among 190,000; AID 1456;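 active = thallium flux slope and its plate-corrected score both differing from the plate sample mean at a set confidence after two filtering rounds, in either direction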;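 note: slope of fluorescence scaled to starting intensity during 10 to 20 s after thallium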
KCNQ1 pot: potentiators or activators of human KCNQ1 potassium channel. hit rate 0.35% among 310,000. AID 2648. B-score at 10 µM. P51787. CHO-K1 KCNQ1, thallium flux FluxOR fluorescence; active compounds read high;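 active = fluorescence ratio B-score, a plate-corrected score, at least three library SD, with initial intensity B-score within 5 SD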
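Test system: CHO-K1 cells stably expressing KCNQ1 / Medium: assay buffer / Also added: depolarizing K+/Tl+ stimulus, K2SO4 and Tl2SO4 each 12.5 mM in 5x stock / Incubation: 90 min dye loading and 20 min compound exposure, both at room temperature / Signal: thallium influx via FluxOR fluorescence, kinetic imaging / Evaluation: B score of baseline-normalized fluorescence ratio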
KCNQ1 inh: inhibitors of human KCNQ1 potassium channel | CHO-K1 KCNQ1, FluxOR thallium flux fluorescence; active compounds read high | B-score at 10 µM | hit rate 1.3% among 310,000 | AID 2642;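 active = compounds whose thallium flux B-score, printed positive for inhibition, exceeds three library SD while starting fluorescence stays within three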;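 note: channel opened by potassium depolarization with thallium stimulus after 20 min compound exposure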
hERG protect: hERG (human) protection from proarrhythmic block. CHO-hERG, FluxOR thallium flux, dofetilide IC70 present. activation (rescue from dofetilide block), less the hit threshold, % at 10 µM. AID 1511. Q12809. hit rate 0.51% among 310,000;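 active = activation above the mean of controls blocked by dofetilide plus 5 SD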;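 note: thallium influx through hERG after potassium depolarization seen as dye fluorescence rise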
KCNQ1 block val: human KCNQ1 channel inhibition, validation assay; shares compounds with KCNQ1 inh; KCNQ1 cell line, FluxOR thallium flux fluorescence; inhibition, % at 10 µM; hit rate 93% among 1,600; AID 588353;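 active = primary screen active, with duplicate mean exceeding buffer control mean plus 3 SD of buffer wells, cut at about 28% in these data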;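 note: 0% = buffer control ratio and 100% = XE991 inhibitor control ratio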
CHO KCNQ1 ctr: counter-screen for KCNQ1 inhibitors: effect in parental CHO cells; shares compounds with KCNQ1 inh; parental CHO-K1, FluxOR thallium flux fluorescence ratio; active compounds read low; zero means no signal rise above baseline; fluorescence ratio (Tl flux) at 10 µM; hit rate 21% among 1,600; AID 588366;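 active = mean of duplicate thallium-flux fluorescence ratios in parental host cells more than 5 SD below the buffer control mean, cut at about 0.38 in these data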;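 note: ratio is peak minus minimum fluorescence divided by baseline fluorescence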
KCNQ1 ephys val: confirmation of human KCNQ1 potassium channel inhibitors by electrophysiology | shares compounds with KCNQ1 inh | KCNQ1-CHO cells, automated patch clamp current | calls only at 10 µM | hit rate 20% among 490 | AID 624120;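 active = KCNQ1 current drop exceeding 3 SD of negative control wells, seen in both duplicate runs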;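 note: steady state current during a 2 s step from -80 to +40 mV; negative values mean current inhibition and positive values mean potentiation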
KCNQ2 spec: selectivity of KCNQ1 inhibitors: inhibition of rat KCNQ2 channel | inhibition, % at 10 µM | KCNQ2 cells, FluxOR thallium flux fluorescence | hit rate 71% among 1,600 | AID 651746 | shares compounds with KCNQ1 inh;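 active = mean percent inhibition of the KCNQ2 thallium signal more than 5 SD above the buffer-only control wells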;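 note: KCNQ2 expressed in CHO cells; 0% = buffer control wells and 100% = XE-991 inhibitor control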
KCNQ1 KCNE1 spec: human KCNQ1/KCNE1 inhibition in KCNQ1 specificity screen; shares compounds with KCNQ1 inh; KCNQ1/KCNE1 cells, FluxOR thallium flux fluorescence; inhibition, % at 10 µM; hit rate 77% among 1,600; AID 652147;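 active = mean percent inhibition of duplicate wells above the buffer-only control mean plus 3 SD of those controls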;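 note: 0% = buffer only wells and 100% = XE-991 inhibitor control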
Target sequence (P51787 whole entry, looked up): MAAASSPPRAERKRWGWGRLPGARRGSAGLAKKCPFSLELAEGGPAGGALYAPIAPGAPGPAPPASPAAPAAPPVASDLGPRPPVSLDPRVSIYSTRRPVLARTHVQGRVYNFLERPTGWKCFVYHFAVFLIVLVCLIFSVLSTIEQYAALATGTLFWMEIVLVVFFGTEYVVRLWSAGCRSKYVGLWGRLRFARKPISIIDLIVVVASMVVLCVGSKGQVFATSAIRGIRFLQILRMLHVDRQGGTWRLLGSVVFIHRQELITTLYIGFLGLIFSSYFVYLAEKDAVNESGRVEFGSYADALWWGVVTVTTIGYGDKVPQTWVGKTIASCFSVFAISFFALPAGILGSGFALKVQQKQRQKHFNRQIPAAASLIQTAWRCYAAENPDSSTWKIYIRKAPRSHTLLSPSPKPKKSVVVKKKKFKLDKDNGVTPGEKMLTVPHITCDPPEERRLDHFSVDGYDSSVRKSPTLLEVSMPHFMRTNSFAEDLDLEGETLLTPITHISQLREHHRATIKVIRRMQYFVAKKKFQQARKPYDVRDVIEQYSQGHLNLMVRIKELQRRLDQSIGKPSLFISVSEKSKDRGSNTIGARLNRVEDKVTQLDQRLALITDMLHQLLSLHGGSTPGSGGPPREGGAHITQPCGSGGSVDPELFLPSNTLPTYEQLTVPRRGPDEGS
Active calls of the source: *; i = inactive; nt = not tested or not shown; + = active, no number.

SMILES	AI-2 QS mod	SUMO Mot1 rescue	KCC2 mod	KCNQ1 pot	KCNQ1 inh	hERG protect	KCNQ1 block val	CHO KCNQ1 ctr	KCNQ2 spec	KCNQ1 KCNE1 spec	others
CC(C)NS(=O)(=O)c1ccc(NC(=O)Cc2ccsc2)cc1	28.2	-7.7	nt	i	i	-0.9	nt	nt	nt	nt
Cc1cc(OCC(=O)Nc2ccncc2)cc(C)c1Br	-23.3	nt	-0.311	i	8*	-19.4	131.0*	0.48	96.0%*	i	KCNQ1 ephys val=i
Cn1cc(CNCc2ccc(OC(F)(F)F)cc2)c(-c2ccc3c(c2)OCCO3)n1	21.0	-11.8	-0.47	i	10*	-20.0	124.0*	0.493	111.7%*	60.0%*	KCNQ1 ephys val=i
Cc1cc(/C=C2/SC(=S)N(c3ccc([N+](=O)[O-])cc3)C2=O)c(C)n1-c1cccnc1	8.0	143.5	0.965	i	16*	-9.3	123.5*	0.468	75.0%*	102.5%*	KCNQ1 ephys val=i
CCC1C(=O)CC(c2ccccc2)NC1c1ccccc1 (stereo not given)	19.3	i	-0.414	i	i	-5.3	nt	nt	nt	nt
O=C(/C=C/c1ccc(-c2ccccc2[N+](=O)[O-])o1)c1ccc(Br)cc1	-5.9	2.2	0.0115	i	i	-9.9	nt	nt	nt	nt
Cc1nc2ccccc2c(=O)n1/N=C/c1ccc(O)cc1O	10.1	-0.7	0.174	i	i	-12.0	nt	nt	nt	nt
CCN(CC)CC#CCC(OC)(c1ccccc1)c1ccccc1	10.9	nt	nt	i	i	-20.8	nt	nt	nt	nt
O=C(NNc1ncnc2ccccc12)c1cccc(Cl)c1	7.9	-5.1	-0.177	i	i	-9.9	nt	nt	nt	nt
CC1Cc2nc(SCC(=O)N3CCN(c4ccccc4)CC3)n(C)c(=O)c2S1 (stereo not given)	19.9	15.5	nt	i	i	-14.5	nt	nt	nt	nt
C=C(C)Cn1c(CCNC(=O)CCC)nc2ccccc21	23.1	13.8	0.3	i	i	-3.6	nt	nt	nt	nt
COc1ccc([C@H]2CC(=O)C=C(c3cccc(C(C)C)c3)C2)cc1OC	nt	-3.7	nt	nt	nt	nt	nt	nt	nt	nt
CCOc1ccc(N(CC(=O)NC2CC3CCC2C3)S(=O)(=O)c2ccc(C)cc2)cc1 (stereo not given)	24.6	2.8	nt	i	8*	-7.6	99.5*	0.459	93.7%*	100.5%*	KCNQ1 ephys val=+
Clc1ccc(OCc2noc(-c3ccsc3)n2)c(Cl)c1	18.7	-17.8	-1.09	i	i	-4.3	nt	nt	nt	nt
CC(C)CSC1=NSC2=NC(=O)/C(=C\c3coc4ccccc4c3=O)C(=N)N12	52.8	-20.2	i	i	25*	-45.6	+	0.004*	i	i
CCOC(=O)Cc1nn[nH]n1	13.9	6.4	1.02	i	7*	-3.1	0.0	0.48	i	37.0%*
Cc1ccc(NC(=O)COC(=O)c2ccc(Cl)nc2)cc1S(=O)(=O)N1CCCCC1	nt	2.1	nt	nt	nt	nt	nt	nt	nt	nt
CC(/C=C/c1ccco1)=N\NC(=O)c1cc(C)[nH]n1	4.0	2.3	nt	i	i	-12.9	nt	nt	nt	nt
COC(=O)Cn1c2c(c3cc(C)ccc31)CCCC2	4.4	-2.5	nt	i	i	-11.0	nt	nt	nt	nt
O=C(Nc1ccccc1N1CCCCC1)C1CCN(S(=O)(=O)c2ccccc2C(F)(F)F)CC1	20.6	1.5	nt	i	11*	-13.1	64.5*	0.423	100.7%*	81.5%*
CCN(CC)c1ccc(Nc2nc(N3CCOCC3)c3ccccc3n2)cc1	17.3	0.4	-0.823	i	8*	-14.3	112.5*	0.403	117.0%*	100.5%*	KCNQ1 ephys val=i
Cc1nonc1NC(=O)CSc1nnc(-c2ccoc2C)n1-c1cccc(Cl)c1	2.3	-6.2	-0.322	i	7*	-12.7	33.5*	0.428	70.3%*	67.5%*
O=C(Oc1ccc(NC(=O)c2cc3c(cc2Br)OCO3)cc1)c1ccccc1	-3.1	4.0	-0.942	i	i	-4.1	nt	nt	nt	nt
CC(CCc1ccccc1)NC(=O)COC(=O)C12CC3CC(CC(Br)(C3)C1)C2 (stereo not given)	15.3	7.1	-2.11	i	i	-10.0	nt	nt	nt	nt
C=CCOC(=O)C1=C[C@H](c2coc3ccccc3c2=O)C[C@H](OCCCCO)O1	-2.7	14.5	nt	i	i	-4.1	nt	nt	nt	nt
SMILES	AI-2 QS mod	SUMO Mot1 rescue	KCC2 mod	KCNQ1 pot	KCNQ1 inh	hERG protect	KCNQ1 block val	CHO KCNQ1 ctr	KCNQ2 spec	KCNQ1 KCNE1 spec	others
CCOc1ccc(N(CC(=O)NC2CC3CCC2C3)S(=O)(=O)c2ccccc2)cc1 (stereo not given)	28.8	-10.2	nt	i	i	-2.8	nt	nt	nt	nt
COC(=O)c1cc(Cl)cc2c(C)c(C3(O)CCCCC3)[nH]c12	2.4	22.1	nt	i	i	-8.9	nt	nt	nt	nt
O=c1c2ccccc2n(Cc2cccc(F)c2)c(=O)n1C1CCCC1	-46.1	617.3	nt	i	9*	-5.2	95.0*	0.386	92.3%*	84.0%*	KCNQ1 ephys val=i
Cc1ccc(C)n1-c1ccccc1N	3.9	-3.5	-0.182	i	i	-5.0	nt	nt	nt	nt
COc1ccc(N/C=C2\CCc3ccccc3C2=O)cc1	-0.5	107.3	-1.99	i	6*	-19.6	50.0*	0.692	112.0%*	114.5%*
CNc1ccc2c3c(cccc13)C(=O)N(C)C2=O	18.7	-11.2	nt	i	32*	-49.4	+	0.003*	i	i
CCC1(C)Cc2ccccc2-c2nc(-c3ccccc3)oc(=O)c21 (stereo not given)	21.7	362.0	nt	i	8*	-13.0	92.5*	0.491	102.3%*	104.5%*	KCNQ1 ephys val=i
CC1Cc2ccccc2N1C(=O)COC(=O)c1c2c(nc3ccccc13)CCCCC2 (stereo not given)	20.6	-7.9	-2.01	i	7*	-30.1	135.5*	0.33*	130.7%*	+
Cc1ccccc1C(=O)Nc1ccc2c(C#N)c3nc4ccccc4nc3n2c1	19.3	-6.8	0.491	i	8*	-11.7	32.0*	0.517	63.7%*	i
CCOCCCNC(=O)C(c1ccc(Cl)cc1)N1CCN(c2ccccc2)CC1 (stereo not given)	26.7	2.1	0.562	i	i	-7.6	nt	nt	nt	nt
